Activity calls are given as the source filed them. The rule behind the calls is not given here.

Data set [1] concerns Mus musculus. The data set can be described thus: Toxicity in C57BL/6J mouse assessed as effect on plasma AST levels at 30 mg/kg administered daily via oral gavage for 3 months. The data set is classed as organism-based. Particulars: in vivo. Put shortly:
(§1)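 Long-term safety study in C57BL/6J mice, 20 male and 20 female, sorted by gender, blood glucose and body weight into four groups (n = 10 each). Treated groups of each sex got 30.0 mg/kg daily by oral gavage in soybean vehicle. Vehicle groups got an equal volume of soybean. Dosing ran three months, with behavior, survival, body weight, blood glucose, liver function and organ coefficients recorded.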

The test system of data set [2] is Mus musculus. Nature of the data set: Antifibrotic activity in ob/ob mouse assessed as decrease in TGF-beta1 expression in liver at 3 mg/kg administered daily via oral gavage for 31 days by immunohistochemical staining-based microscopic method. It is filed as functional, organism-based.
Data set [3] concerns Mus musculus. Nature of the data set: In vivo inhibition of alpha-glucosidase activity in ob/ob mouse assessed as accumulation of carbohydrate in lower part of small intestine at 3 mg/kg administered daily via oral gavage for 31 days. The data set is classed as functional, organism-based.
Data set [4] has as its system Mus musculus. The data set can be described thus: Hypoglycemic activity in ob/ob mouse assessed as decrease in free diet blood glucose levels administered daily via oral gavage for 28 days. It is filed as functional, organism-based. Put shortly: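 Male ob/ob mice, n = 10 per group, daily gavage at 0.3, 1.0 or 3.0 mg/kg in soybean vehicle. Fasting and free-diet blood glucose and HbA1c measured.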

Data set [5] can be described thus: Inhibition of rat small intestinal mucosal alpha-glucosidase using p-nitrophenyl-alpha-D-glucopyranoside as substrate by HPLC method. Put shortly: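 Rat intestinal α-glucosidase; after incubation the product 4-nitrophenol is quantified at once by HPLC (gradient from 20% acetonitrile in water with 0.1‰ TFA to 100% acetonitrile over 10 min). Each concentration run 3 times in parallel; % inhibition from peak areas versus control minus control blank; IC50 from the concentration series.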

For the next data set, the system named is Alistipes. The data set can be described thus: Decrease in Alistipes levels in cecum of ob/ob mouse at 3 mg/kg administered daily via oral gavage for 31 days by 16S rRNA gene high-throughput sequencing method. It is filed as functional, organism-based. Put shortly: (§2)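 Male ob/ob mice dosed daily by gavage at 1.0 or 3.0 mg/kg, compared with vehicle group. DNA extracted from about 150 mg caecum contents. 16S rRNA V3–V4 region amplified and sequenced on Illumina HiSeq PE250. Community compared by NMDS/MRPP; discriminant taxa identified by LEfSe.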

Data set [6] relates to Mus musculus. Nature of the data set: Hypolipidemic activity in ob/ob mouse assessed as decrease in size of adipocytes in white adipose tissue at 3 mg/kg administered daily via oral gavage for 31 days by hematoxylin-eosin staining-based microscopic method. It is filed as functional, organism-based. Put shortly:
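Male ob/ob mice dosed by gavage (soybean vehicle); liver and abdominal white adipose tissue fixed in 10% formaldehyde-PBS pH 7.4, paraffin-embedded, sectioned, stained with H&E, Oil Red O or sirius red, and examined by light microscopy.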

For data set [7], the system named is Mus musculus. Nature of the data set: Hypolipidemic activity in ob/ob mouse assessed as decrease in serum total cholesterol levels administered daily via oral gavage for 31 days. It is filed as functional, organism-based.
For data set [8], the system named is Mus musculus. Nature of the data set: Hypolipidemic activity in ob/ob mouse assessed as decrease in liver triglyceride levels at 0.3 to 3 mg/kg administered daily via oral gavage for 31 days. It is filed as functional, organism-based.
In data set [9] the test system is Mus musculus. The data set can be described thus: Reduction of plasma LPS levels in antibiotic-treated ob/ob mouse at 3 mg/kg administered daily via oral gavage for 3 weeks by ELISA. The data set is classed as functional, organism-based. The procedure, abridged: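 Male ob/ob mice treated daily by gavage (soybean vehicle); plasma LPS and TNF-α quantified by ELISA kits. For antibiotic groups, ob/ob mice first received an oral antibiotic cocktail (ampicillin 1 g/L, vancomycin, neomycin, gentamycin, erythromycin) for three weeks, then 3.0 mg/kg/day; n = 8 per group.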
On the technique in general: An ELISA detects its analyte on a solid surface through an enzyme-linked reagent.

Data set [10] relates to Mus musculus. The data set can be described thus: Hypolipidemic activity in C57BL/6J DIO mouse assessed as decrease in plasma free fatty acid levels at 0.3 to 3 mg/kg administered daily via oral gavage for 5 weeks. It is filed as functional, organism-based. The procedure, abridged:
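High-fat-diet male C57BL/6J mice, n = 8 per group, daily gavage at 0.3–3.0 mg/kg in soybean vehicle for 5 weeks. Serum total cholesterol, triglycerides and free fatty acids measured.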

In data set [11] the test system is Mus musculus. The data set can be described thus: Antiobesity activity in C57BL/6J DIO mouse assessed as reduction in weight gain at 3 mg/kg administered daily via oral gavage for 5 weeks relative to vehicle-treated control. The data set is classed as functional. Further details: scale not given: the % may be the effect or the level left. Put shortly: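 Male C57BL/6J mice on high-fat diet, n = 8 per group, grouped by blood glucose and body weight. Daily oral gavage at 0.3, 1.0 or 3.0 mg/kg in soybean vehicle for 5 weeks. Vehicle groups were on normal diet and on high-fat diet.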

Data set [12] has as its system Mus musculus. Nature of the data set: Hypolipidemic activity in ob/ob mouse assessed as decrease in plasma free fatty acid levels administered daily via oral gavage for 31 days. It is filed as functional, organism-based.
The subject of another data set is Gammaproteobacteria. The data set can be described thus: Decrease in Gammaproteobacteria levels in cecum of ob/ob mouse at 1 to 3 mg/kg administered daily via oral gavage for 31 days by 16S rRNA gene high-throughput sequencing method. It is filed as functional, organism-based. The procedure, abridged:
as §2

Data set [13] relates to Mus musculus. Nature of the data set: Upregulation of occludin mRNA expression in ob/ob mouse ileum at 3 mg/kg administered daily via oral gavage for 31 days by RNA-seq analysis. It is filed as functional, organism-based.
A short description of data set [14]: AUC (0 to t) in Sprague-Dawley rat at 2 mg/kg, po. The data set is classed as ADME, organism-based. Particulars: in vivo. The procedure, abridged:
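Male Sprague-Dawley rats (n = 6, 0.21–0.23 kg), single oral dose 2.0 mg/kg. Orbital blood sampled 0–16 h into heparinized tubes. Plasma was protein-precipitated with methanol, with internal standard added. Quantified by UPLC-ESI(+)-QTOF-MS in SIM mode on a C18 column with a methanol/0.3% formic acid water gradient. Linear range 0.54–107 ng/ml.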

Data set [15] relates to Mus musculus. Nature of the data set: Toxicity in C57BL/6J mouse assessed as effect on plasma ALT levels at 30 mg/kg administered daily via oral gavage for 3 months. The data set is classed as organism-based. Particulars: in vivo. Put shortly:
as §1

Data set [16] deals with Mus musculus. The data set can be described thus: In vivo inhibition of alpha-glucosidase activity in ob/ob mouse assessed as reduction of blood glucose AUC at 0.3 to 3 mg/kg administered daily via oral gavage for 32 days by OMTT. The data set is classed as functional, organism-based. Put shortly: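 Male ob/ob mice given 0.3–3.0 mg/kg daily by gavage; after overnight fast, sucrose (OSTT) or maltose (OMTT) 4.0 g/kg given orally; blood glucose by glucose meter at 0, 40, 80 and 120 min; AUC calculated from the time course.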

The test system of data set [17] is Mus musculus. Nature of the data set: Hypoglycemic activity in antibiotic-treated ob/ob mouse assessed as decrease in fasting blood glucose levels at 3 mg/kg administered daily via oral gavage for 3 weeks. The data set is classed as functional, organism-based. Put shortly: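 Male ob/ob mice pretreated three weeks with ampicillin (1 g/L), vancomycin, neomycin, gentamycin and erythromycin. Groups of n = 8 given 3.0 mg/kg/day orally in soybean vehicle versus vehicle. Plasma and hepatic lipids, fasting glucose, OGTT (glucose 2 g/kg after overnight fast) and HbA1c measured.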

Data set [18] has as its system Mus musculus. The data set can be described thus: Hypoglycemic activity in C57BL/6J DIO mouse assessed as decrease in blood glucose AUC at 0.3 to 3 mg/kg administered daily via oral gavage for 25 days by OGTT. The data set is classed as functional, organism-based. The procedure, abridged:
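Male ob/ob or high-fat-diet C57BL/6J mice dosed daily by gavage at 0.3–3.0 mg/kg. OGTT: glucose 2 g/kg orally after overnight fast. ITT: insulin 0.6 U/kg i.p. after 4 h fast. Glucometer readings at 0, 40, 80 and 120 min; AUC computed from the curves.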

Data set [19] concerns Mus musculus. Nature of the data set: Downregulation of Tnfa mRNA expression in ob/ob mouse ileum at 3 mg/kg administered daily via oral gavage for 31 days by RNA-seq analysis. It is filed as functional, organism-based.
Data set [20] has as its system Mus musculus. Nature of the data set: Hypolipidemic activity in ob/ob mouse assessed as decrease in serum ALT levels at 0.3 to 3 mg/kg administered daily via oral gavage for 31 days. It is filed as functional, organism-based.

With `CC(C)=CCC/C(C)=C/CCC1=C[C@H](c2ccc(C(C)(C)C)cc2)OC1=O`, the Activity entry in the data set with Mus musculus [1] is “Non-Toxic”; with Mus musculus [4], “Dose-dependent effect”; in the data set on Mus musculus [7], “Dose-dependent effect”; with Mus musculus [11] it was 25.4%; in the data set with Mus musculus [12] it was “Dose-dependent effect”; in the data set on Mus musculus [15], “Non-Toxic”. The outcome in the data set with Mus musculus [2], with Alistipes, with Mus musculus [6], with Mus musculus [8], in the data set on Mus musculus [10] and in the data set on Gammaproteobacteria was Active. In addition, the result in the data set with Mus musculus [13], with Mus musculus [18], in the data set on Mus musculus [19] and in the data set with Mus musculus [20] was Active. The inhibition result with Mus musculus [3] and with Mus musculus [16] was “Active” throughout. This molecule also had an IC50 in data set [5] of 0.04 µM. In addition, the outcome with Mus musculus [9] and in the data set with Mus musculus [17] was inactive. In data set [14], this molecule displayed an area under the curve AUC(0-t) of 0.274 µg·h/mL.

Broadly, the IC50 is the concentration needed to halve the response being measured. The term AUC(0-t) denotes the area under the concentration-time curve up to a stated or last time point.

Source of the values: ChEMBL document CHEMBL4177753, “Structural Modification of Natural Product Ganomycin I Leading to Discovery of a α-Glucosidase and HMG-CoA Reductase Dual Inhibitor Improving Obesity and Metabolic Dysfunction in Vivo” (J Med Chem, 2018).
